Test results published in ChEMBL document CHEMBL1130175, “Sulfated galactocerebrosides as potential antiinflammatory agents” (J Med Chem, 1997).

Target: T1, P-selectin (Homo sapiens, UniProt P16109)
T1 sequence (P16109 whole entry): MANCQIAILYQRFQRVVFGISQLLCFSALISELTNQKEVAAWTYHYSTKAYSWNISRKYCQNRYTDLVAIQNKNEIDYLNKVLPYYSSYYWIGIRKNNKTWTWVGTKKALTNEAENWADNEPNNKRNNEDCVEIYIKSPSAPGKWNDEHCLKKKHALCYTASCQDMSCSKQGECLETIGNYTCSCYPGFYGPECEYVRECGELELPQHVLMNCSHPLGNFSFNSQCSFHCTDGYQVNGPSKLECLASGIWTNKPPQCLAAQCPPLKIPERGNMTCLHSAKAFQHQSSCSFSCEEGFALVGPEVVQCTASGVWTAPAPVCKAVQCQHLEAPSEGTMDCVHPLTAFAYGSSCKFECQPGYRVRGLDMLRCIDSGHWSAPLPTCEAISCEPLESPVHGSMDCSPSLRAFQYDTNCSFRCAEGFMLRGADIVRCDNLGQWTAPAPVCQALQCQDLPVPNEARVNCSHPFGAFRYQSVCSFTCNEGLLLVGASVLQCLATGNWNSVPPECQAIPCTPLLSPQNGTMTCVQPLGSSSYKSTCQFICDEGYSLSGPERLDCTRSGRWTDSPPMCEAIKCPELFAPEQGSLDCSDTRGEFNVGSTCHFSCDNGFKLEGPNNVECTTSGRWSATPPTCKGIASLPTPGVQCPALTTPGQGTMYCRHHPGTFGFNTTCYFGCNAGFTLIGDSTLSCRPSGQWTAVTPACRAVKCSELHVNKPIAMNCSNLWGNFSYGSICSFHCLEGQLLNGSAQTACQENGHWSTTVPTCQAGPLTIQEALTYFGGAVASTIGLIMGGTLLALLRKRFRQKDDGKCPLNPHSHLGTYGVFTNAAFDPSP
Assay: In vitro inhibitory concentration against Selectin P in a cell-free binding assay
How it was run: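 Soluble P-selectin receptor globulin (lectin, EGF and two complement repeat domains fused to an Ig tail), premixed with HRP-conjugated goat anti-human IgG. The complex was incubated on sulfatide-coated ELISA plates with or without test compound, 0.5% DMSO final. Read-out was TMB colour at 450 nm. Eight 2-fold dilutions were tested, mean of duplicates, and IC50 was interpolated from the linear part of the log dose-response curve.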

First: CCCCCCCCCCCCC/C=C/[C@@H](O)[C@H](CO[C@@H]1O[C@@H](CO)[C@@H](O)[C@H](OS(=O)(=O)O)[C@@H]1OS(=O)(=O)O)NC(=O)CCCCCCCCCCCCCCC
Second: CCCCCCCCCCCCC/C=C/[C@@H](O)[C@H](CO[C@@H]1O[C@@H](CO)[C@@H](O)[C@H](OS(=O)(=O)O)[C@@H]1O)NC(=O)CCCCCCCCCCCCCCC
The IC50 of the first is 6-fold lower: 0.1 µM for the first, 0.6 µM for the second.

`CCCCCCCCCCCCC/C=C/[C@@H](OC(=O)c1ccccc1)[C@H](CO[C@@H]1O[C@@H](COS(=O)(=O)O)[C@@H](OC(C)=O)[C@H](OS(=O)(=O)O)[C@@H]1OC(=O)c1ccccc1)NC(=O)CCCCCCCCCCCCCCC` and `CCCCCCCCCCCCC/C=C/[C@@H](OC(=O)c1ccccc1)[C@H](CO[C@@H]1O[C@@H](COS(=O)(=O)O)[C@@H](O)[C@H](O)[C@@H]1OS(=O)(=O)O)NC(=O)CCCCCCCCCCCCCCC` are within 1.5-fold of each other in IC50: 1.3 µM for the first, 0.9 µM for the second.

First: CCCCCCCCCCCCC/C=C/[C@@H](O)[C@H](CO[C@@H]1O[C@@H](COS(=O)(=O)O)[C@@H](O)[C@H](O)[C@@H]1O)NC(=O)CCCCCCCCCCCCCCC
Second: CCCCCCCCCCCCC/C=C/[C@@H](O)[C@H](CO[C@@H]1O[C@@H](COS(=O)(=O)O)[C@@H](O)[C@H](OS(=O)(=O)O)[C@@H]1O)NC(=O)CCCCCCCCCCCCCCC
The IC50 of the first is 5-fold higher: 12 µM for the first, 2.4 µM for the second.

`CCCCCCCCCCCCC/C=C/[C@@H](O)[C@H](CO[C@@H]1O[C@@H](COS(=O)(=O)O)[C@@H](O)[C@H](O)[C@@H]1OS(=O)(=O)O)NC(=O)CCCCCCCCCCCCCCC` and `CCCCCCCCCCCCC/C=C/[C@@H](O)[C@H](CO[C@@H]1O[C@@H](COS(=O)(=O)O)[C@@H](OS(=O)(=O)O)[C@H](O)[C@@H]1O)NC(=O)CCCCCCCCCCCCCCC` are within 1.5-fold of each other in IC50: 1.2 µM for the first, 1.7 µM for the second.

First: CCCCCCCCCCCCC/C=C/[C@@H](OC(=O)c1ccccc1)[C@H](CO[C@@H]1O[C@@H](CO)[C@@H](O)[C@H](OS(=O)(=O)O)[C@@H]1OS(=O)(=O)O)NC(=O)CCCCCCCCCCCCCCC
Second: CCCCCCCCCCCCC/C=C/[C@@H](O)[C@H](CO[C@@H]1O[C@@H](CO)[C@@H](O)[C@H](O)[C@@H]1OS(=O)(=O)O)NC(=O)CCCCCCCCCCCCCCC
The IC50 of the first is 25-fold lower: 0.1 µM for the first, 2.5 µM for the second. The first is the more potent here.

Going from `CCCCCCCCCCCCC/C=C/[C@@H](O)[C@H](CO[C@@H]1O[C@@H](CO)[C@@H](OS(=O)(=O)O)[C@H](O)[C@@H]1O)NC(=O)CCCCCCCCCCCCCCC` to `CCCCCCCCCCCCC/C=C\C(O)C(CO)NC(=O)O[C@@H]1O[C@H](CO)[C@H](O)[C@H](O)[C@H]1O` (some centres not stated) [GALACTOCEREBROSIDE], the IC50 rises from 12.5 µM to greater than 50 µM. The first is the more potent here.
